# Measurements pooled from the literature.
# Compare with care: the assays were run in different laboratories.
# Target: MAP kinase-activated protein kinase 2 (MAPKAPK2, Homo sapiens, UniProt P49137)
Compound,test,conditions,remaining binding [%]
O=C(c1ccc(Nc2nccc(-c3cc4ccccc4s3)n2)cc1)N1CCC(N2CCCC2)CC1,"binding, competition with immobilised ligand",1 µM,100
CN([C@@H]1CCc2c(CC(=O)O)c3ccccc3n2C1)S(=O)(=O)c1ccc(F)cc1,"cell-free assay, competition with immobilised ligand",1 µM,100
O=C(NCCCN1CCOCC1)c1ccc(Nc2ncc(Cl)c(-c3ccc(Cl)s3)n2)cc1,"binding, competition with immobilised ligand",1 µM,100
N#Cc1ccccc1CSc1nnc2c(n1)[nH]c1ccccc12,"binding, competition with immobilised ligand",10 µM,82
O=C(NCCCN1CCOCC1)c1ccc(Nc2nccc(-c3cc4ccccc4s3)n2)cc1,"binding, competition with immobilised ligand",1 µM,100
C=CC(=O)N1CCC(C(=O)NCC(=O)N2CCN(c3nc(-c4cnc(N)nc4C(F)F)nc(N4CCOCC4)n3)CC2)CC1,"binding, competition with immobilised ligand",1 µM,100
Cc1c(C(=O)O)cc(-c2ccc(C3CCNCC3)cc2)c2ccc(-c3ccc(C(F)(F)F)cc3)cc12,"binding, competition with immobilised ligand",1 µM,88
C[C@@H]1CN(c2ccc3ncc(-c4ccc5[nH]nc(C6CC6)c5c4)n3n2)C[C@H](C)O1,"binding, competition with immobilised ligand",0.5 µM,89
CCCOc1ccc([C@H]2[C@H](C(=O)O)[C@@H](c3ccc4c(c3)OCO4)CN2CC(=O)Nc2c(CC)cccc2CC)cc1,"cell-free assay, competition with immobilised ligand",1 µM,100
C[C@@H](c1ccc(-n2cnc3c(N)ncnc32)cc1)N1CCc2nn(C)c(Cc3ccccc3)c2C1=O,"binding, competition with immobilised ligand",0.1 µM,49
NS(=O)(=O)c1cc(NC(=O)Cc2ccccc2)ccc1Oc1cccc(Cl)c1,"cell-free assay, competition with immobilised ligand",1 µM,100
N[C@@H]1CCN(c2nccc(-c3cnn4ncccc34)n2)C1,binding,1 µM,100
Cn1nc(C(F)(F)F)cc1-c1cnc(N2CCc3cc(S(=O)(=O)Nc4c(F)cc(Cl)cc4F)cc(N4CCCC4=O)c32)nc1,"cell-free assay, competition with immobilised ligand",1 µM,73
O=C(Nc1c[nH]nc1C(=O)NC1CCNCC1)c1cc(F)cc(F)c1,"binding, competition with immobilised ligand",1 µM,100
COc1cc(-c2cn(C3CCc4ccccc4N(CC(F)(F)F)C3=O)nn2)ccc1-n1ccc(C)n1 (stereo not drawn),"cell-free assay, competition with immobilised ligand",1 µM,90
Nc1ncc2c(n1)-c1c([nH]c3ccc(C#CC4CC4)cc13)CCCC2,"binding, competition with immobilised ligand",1 µM,86
F[C@@H]1CCN(c2nccc(-c3cnn4ncccc34)n2)C1,binding,1 µM,93
COc1cnc(Nc2cccc(S(N)(=O)=O)c2)nc1N1CCN(c2ccccc2)C(=O)C1,"binding, competition with immobilised ligand",1 µM,100
Cc1cnn2ncc(-c3ccnc(N(C)C)n3)c2c1,binding,1 µM,100
FC(F)(F)Oc1cccc(-c2cnc3ccc(-c4ccncc4)nn23)c1,"cell-free assay, competition with immobilised ligand",5 µM,100
CN(C)c1ncc(F)c(-c2cnn3ncccc23)n1,binding,1 µM,100
CCN1CCN(Cc2ccc(C(=O)Nc3ccc(C)c(Oc4ccc5c(c4)CC(=O)N5)c3)cc2C(F)(F)F)CC1,"binding, competition with immobilised ligand",1 µM,100
CNCc1ccccc1-c1csc([C@@H](C)Nc2nc(C)nc3cc(OC)c(OC)cc23)c1,"cell-free assay, competition with immobilised ligand",1 µM,83
C[C@H]1CCN(c2nccc(-c3cnn4ncccc34)n2)C1,binding,1 µM,100
